In data set [1] the test system is Mus musculus. The data set can be described thus: Anticonvulsant against s.c. Metrazol-induced convulsions after 30 min. In kind it is functional. The method in brief: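 Mice (male Carworth Farms No. 1) got ip doses of 30, 100 or 300 mg/kg (600 mg/kg for one agent), checked at 0.5 h. Pentylenetetrazole 85 mg/kg as a 0.5% solution was injected sc in the posterior midline, then the animal was watched for 30 min. Protection means no threshold seizure (clonic spasms lasting ≥5 s). Single animals per dose; scored 0–4 by dose level.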

The species named for data set [2] is Mus musculus. The data set can be described thus: Anticonvulsant against maximal electroshock induced convulsions after 30 min. In kind it is functional. The procedure, abridged: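 Male Carworth Farms No. 1 mice, test agent given ip at 30, 100 and 300 mg/kg (one agent also at 600 mg/kg); read at 0.5 h. Electroshock via electrodes, with a drop of 0.9% saline in the eye first. Protection is abolition of the hind-limb tonic extension. One mouse per dose. Scored 0–4 by the lowest dose with noticeable activity.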
(In the maximal electroshock model the usual endpoint is tonic extension of the hind limbs.)

The species entered for data set [3] is Mus musculus. Description: Anticonvulsant activity was determined by rotarod toxicity test (neurologic toxicity) at an interval of 0.5 h. The format is organism-based. Conditions: in vivo. The method in brief: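 Phase I screen in male Carworth Farms No. 1 mice, ip at 30, 100 and 300 mg/kg, read at 0.5 h. Four mice per dose on a 1-in. knurled rod at 6 rpm; neurotoxicity is failure to remain on it for 1 min. Scored 0–4: 0 = none at 600 mg/kg, then 1–4 = activity at 600, 300, 100 or 30 mg/kg.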
(In the rotarod test animals must keep their balance on a rotating rod.)

The test system of data set [4] is Mus musculus. The data set can be described thus: Anticonvulsant activity was determined by subcutaneous picrotoxin test (CD97=3.15 mg/kg) (Phase V Pharmacological Evaluation). The format is functional. Conditions: sc.
The test system of data set [5] is Mus musculus. The data set can be described thus: Anticonvulsant activity was determined by subcutaneous Metrazol-induced convulsions (sc MET)(Phase V Pharmacological Evaluation). In kind it is functional. The method in brief: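 Mice, normally eight per dose; Metrazol 85 mg/kg (CD97) as 0.5% solution sc in posterior midline. Animals isolated and observed 30 min; protection: no threshold seizure (a clonic spasm episode of at least 5 s).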

Data set [6] has as its system Mus musculus. The data set can be described thus: Anticonvulsant activity was determined by subcutaneous Metrazol-induced convulsions seizure test (Phase II Pharmacological Evaluation). The format is functional. The note with it: sc. The method in brief:
(§1)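 MES protection: hind-limb tonic extension abolished; saline drop in eye before electrodes. sc Met: pentylenetetrazole 85 mg/kg as 0.5% solution sc in posterior midline, 30 min observation; protection: no clonic spasm episode of at least 5 s. Rotarod toxicity: falling off a 1-in. rod at 6 rpm within 1 min. PI = TD50/MES ED50.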

The subject of data set [7] is Mus musculus. Description: Anticonvulsant activity was determined by subcutaneous Metrazol-induced convulsions seizure test (Phase IV Pharmacological Evaluation). The format is functional. Conditions: sc. The procedure, abridged: (§2)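 MES protection: hind-limb tonic extension abolished. sc Met: pentylenetetrazole 85 mg/kg as 0.5% solution sc, 30 min observation; protection: no threshold clonic seizure of 5 s or more. Toxicity: failing to stay 1 min on a 6 rpm rod. PI = TD50/MES ED50.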

The test system of data set [8] is Mus musculus. Description: Anticonvulsant activity was determined by subcutaneous bicuculline test (CD97=2.70 mg/kg) (Phase V Pharmacological Evaluation). In kind it is functional. Conditions: sc.
Data set [9] in a line: Neurologic toxicity activity was determined by rotarod toxicity test (Phase II Pharmacological Evaluation). In kind it is organism-based. Conditions: mouse, in vivo.
Data set [10] can be described thus: Neurologic toxicity activity was determined by rotarod toxicity test (Phase IV Pharmacological Evaluation). The format is organism-based. Conditions: mouse, in vivo.
The species named for data set [11] is Mus musculus. The data set can be described thus: Anticonvulsant activity was determined by maximum-induced convulsions electroshock seizure test (Phase II Pharmacological Evaluation). In kind it is functional.
The nature of data set [12]: Protectivity index is the ratio of TD50 /MES ED50 from Phase-II evaluation. The format is functional. The procedure, abridged: as §1
The test system of data set [13] is Mus musculus. The data set can be described thus: Anticonvulsant activity was determined by subcutaneous pentylenetetrazole seizure test (Phase IV Pharmacological Evaluation). In kind it is functional. Conditions: sc. The procedure, abridged: as §2
Data set [14] is filed under the species Mus musculus. The data set can be described thus: Anticonvulsant activity was determined by maximum-induced convulsions electroshock seizure test (Phase III Pharmacological Evaluation). The format is functional.
Data set [15] is described as follows: Protectivity index is the ratio of TD50 /MES ED50 from Phase-IV evaluation. In kind it is functional. The procedure, abridged: as §2
The species entered for data set [16] is Mus musculus. The data set can be described thus: Anticonvulsant activity was determined by maximum-induced convulsions electroshock seizure test (Phase IV Pharmacological Evaluation). In kind it is functional.

The text below walks through data of ChEMBL document CHEMBL1123702, “Functionalized DL-amino acid derivatives. Potent new agents for the treatment of epilepsy” (J Med Chem, 1987).

Each structure is given as a SMILES string. Non-standard residues stand in square brackets, D forms with d. Residues, ends and D or L forms follow the SMILES beside them. ξ: configuration not given here. *: point of attachment. NHBn = c1ccc(CN*)cc1; ξA = CC(N)C(=O)O

In the case of `CC(C)C(=O)NC(C)C(=O)NCc1ccccc1` (stereo unspecified), the MET in data set [1] turned out to be 0. The MES in data set [2] was 0. Further, in [3], the Toxicity is 0.

In turn, `CC(=O)NC(C(=O)NCc1ccccc1)(c1ccccc1)c1ccccc1` gave an MET in data set [1] of 0. The MES in data set [2] worked out at 0. In addition, in data set [3], the Toxicity amounted to 0.

`CC(=O)NC(C)C(=O)NCC(=O)NCc1ccccc1` (stereo unspecified) (Ac-[ξA]-Gly-NHBn): in data set [1], the MET stood at 0. The MES in data set [2] was 0. The compound also returned a Toxicity in [3] of 0.

In general, ED50 refers to the dose that gives a 50% effect, or the effect in half of the subjects. Read a low ED50 as greater potency. Usually TD50 stands for the 50% point of the dose-response relation for the toxic effect studied. Lower therefore signals harm at a small dose. With `CCC1(C)CC(=O)NC1=O` (stereo unspecified) [ETHOSUXIMIDE], the ED50 was determined as 243 mg/kg in data set [4]; 130 mg/kg in [5]; 130 mg/kg in [6]; 192 mg/kg in data set [7]; 459 mg/kg in data set [8]. For the same compound, the TD50 in data set [9] worked out at 441 mg/kg; in [10] it was 879 mg/kg.

As to `CC(=O)NC(C)C(=O)NCc1cccc(F)c1` (stereo unspecified), in data set [1], the MET is on record as 0. In addition, the values for the ED50 in data set [11] and in data set [6] were 77.4 mg/kg and 142 mg/kg, respectively. The MES in data set [2] amounted to 3. The compound further gave a Toxicity in data set [3] of 0. For the same compound, the Protective Index in data set [12] is greater than 6.46.

In the case of `CSCCC(NC(C)=O)C(=O)NCc1ccccc1` (stereo unspecified), the MET in [1] came to 0. Also, the MES in data set [2] came to 2. The Toxicity in [3] is 0.

In turn, `COc1cccc(CNC(=O)C(C)NC(C)=O)c1` (stereo unspecified) returned an MET in data set [1] of 0. This compound returned an MES in data set [2] of 2. This compound also yielded a Toxicity in data set [3] of 0.

Compound `CC(=O)NC(Cc1ccccc1)C(=O)NCc1ccccc1` (stereo unspecified) registered an MET in data set [1] of 0. For the same compound, the MES in [2] stood at 0. In [3], the Toxicity is listed as 0.

The compound `CC(=O)NC(C)C(=O)NC(c1ccccc1)c1ccccc1` (stereo unspecified) returned an MET in data set [1] of 0. This compound also yielded an MES in [2] of 0. The Toxicity in data set [3] came out at 0.

As for `CC(NC(=O)C(C)(C)C)C(=O)NCc1ccccc1` (stereo unspecified), in data set [1], the MET is 2. Besides, the MES in data set [2] is 2. Also, in data set [3], the Toxicity is on record as 0.

`CC(=O)NC(C)C(=O)NCc1ccccc1` (stereo unspecified): the ED50 in [4] was determined as 134 mg/kg; in data set [13], 266 mg/kg; in data set [11], 76.5 mg/kg; in data set [14], 123 mg/kg; in data set [8], 205 mg/kg. Moreover, the MET in data set [1] was 0. This compound also showed an MES in data set [2] of 3. Further, the Toxicity in data set [3] is given as 1. The Protective Index in data set [12] is 5.93; in data set [15] it was greater than 8.15.

In data set [1], `CC(=O)NCCC(=O)NCc1ccccc1` yielded an MET of 0. In addition, the MES in data set [2] was 0. Further, the Toxicity in data set [3] came out at 0.

For `CC(=O)NCC(=O)NC(C)C(=O)NCc1ccccc1` (stereo unspecified) (Ac-Gly-[ξA]-NHBn), the MET in data set [1] worked out at 0. Also, the MES in data set [2] was determined as 0. In addition, in data set [3], the Toxicity was 0.

Consider `CC(=O)NCC(C)C(=O)NCc1ccccc1` (stereo unspecified), for which, in [1], the MET was 0. Moreover, the MES in data set [2] came out at 2. Besides, the Toxicity in data set [3] was determined as 0.

The compound `CC(=O)NCC(=O)NCc1ccccc1` had an MET in data set [1] of 0. The same compound displayed an MES in data set [2] of 2. In data set [3], this compound yielded a Toxicity of 2.

Take `CC(=O)NC(C(=O)NCc1ccccc1)C(C)C` (stereo unspecified): the MET in data set [1] was found to be 0. In data set [2], this compound had an MES of 2. Also, the Toxicity in data set [3] is 0.

For `CC(=O)NC(C(=O)NCc1ccccc1)c1ccccc1` (stereo unspecified), the MET in [1] is 0. The ED50 in [11] is 20.3 mg/kg; in data set [16], 46.7 mg/kg. The compound further returned an MES in [2] of 4. The TD50 in [9] turned out to be 96.9 mg/kg; in data set [10] it was 241 mg/kg. The compound also registered a Toxicity in [3] of 2. Further, the Protective Index in data set [12] is 4.77; in data set [15], 5.17.

The compound `CNC(=O)C(C)NC(C)=O` (stereo unspecified) gave an MET in data set [1] of 0. The same compound yielded an MES in data set [2] of 0. The Toxicity in data set [3] turned out to be 0.

In the case of `CCCC(CCC)C(=O)O` [VALPROIC ACID], the ED50 in data set [4] amounted to 387 mg/kg; in data set [11], 272 mg/kg; in data set [16], 665 mg/kg; in data set [5], 149 mg/kg; in [6] it was 149 mg/kg; in data set [7] it was 388 mg/kg. In addition, the 50% effect level in data set [8] (ED50) was put at a dose of 360 mg/kg.
